Assay results reported in ChEMBL document CHEMBL4699631, “Antimalarial and anti-inflammatory activities of new chloroquine and primaquine hybrids: Targeting the blockade of malaria parasite transmission” (Bioorg Med Chem, 2020).
The source made the active and inactive calls. No cut-off for these calls is given here.

Legend:
Plasmodium falciparum = assay: Antimalarial activity against Plasmodium falciparum CQR (W2 clone) infected in human erythrocyte assessed as reduction in parasite growth incubated for 48 hrs by SYBR assay; assay type: functional, organism-based
In short: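 W2 parasites cultured in A+ human erythrocytes in RPMI 1640 with ALBUMAX II, candle jar, 37 °C. Rings synchronized with sorbitol, then exposed to serial dilutions at 0.5% parasitemia and 2% hematocrit for 48 h at 37 °C. Lysis buffer with SYBR Safe, 30 min in the dark, fluorescence read at ex 485 nm. IC50 from sigmoid curve fit against drug-free control.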

[1] = Cytotoxicity against monkey BGM cells assessed as reduction in cell viability incubated for 24 hrs by neutral red dye based assay; conditions: chlorocebus aethiops, read-out: MDL50
In short: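 BGM monkey kidney cells grown in RPMI 1640 with 10% heat-inactivated fetal serum and gentamicin, 5% CO2, 37 °C. Cells allowed to adhere for 24 h, then exposed to compounds at 1000–1 μg/mL for 24 h. Neutral red uptake for 3 h, formaldehyde/CaCl2 fix, alcohol-acetic acid elution, absorbance at 540 nm. Viability taken as percent of untreated cells after background subtraction. MLD50 derived from this.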

[2] = Selectivity index, ratio of MDL50 for monkey BGM cells to IC50 for Plasmodium falciparum CQR (W2 clone) infected in human Erythrocyte; assay type: toxicity
In short: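 SI calculated as MLD50 in BGM cells (neutral red, 24 h) divided by IC50 against P. falciparum W2 (SYBR, 48 h).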

Plasmodium berghei [3] = assay: Antimalarial activity against Plasmodium berghei NK65 infected in mouse assessed as parasite growth at 25 mg/kg, po administered for 3 days and measured on day 5 Giemsa staining based assay relative to control; assay type: functional; conditions: time 5 day
In short: (§1)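 P. berghei NK65 kept by weekly blood passage in mice. Mice inoculated i.p. with 1×10^6 infected erythrocytes, randomized after about 24 h into groups of five. Oral dosing once daily for three days, vehicle 3% DMSO in RPMI. Test compounds given at 25 mg/kg, CQ control at 20 mg/kg. Parasitemia read on Giemsa-stained thin smears on days 5 and 7 and expressed relative to untreated mice.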

Plasmodium berghei [4] = assay: Antimalarial activity against Plasmodium berghei NK65 infected in mouse assessed as parasite growth at 25 mg/kg, po administered for 3 days and measured on day 7 Giemsa staining based assay; assay type: functional; conditions: time 7 day; in short: as §1
Plasmodium berghei [5] = assay: Antimalarial activity against Plasmodium berghei NK65 infected in mouse assessed as increase in mouse survival rate at 25 mg/kg, po administered for 3 days and observed for 7 days; assay type: functional, organism-based; conditions: time 7.0 day
[6] = Cytotoxicty against mouse J774.A1 cells assessed as cell viability at 12.5 uM incubated for 24 hrs by resazurin dye based assay (reference value: 100 %); conditions: read-out: Activity
In short: (§2)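 J774A.1 macrophages grown in DMEM with 10% FBS and 0.1% gentamycin, seeded at 1×10^5 cells/well. Exposed to compounds at 0, 12.5, 25, 50 or 100 μM for 24 h. Resazurin (10 μg/ml) added for 3 h, then fluorescence read. Run in triplicate. Viability given as percent of 0.2% DMSO-treated cells.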

[7] = Cytotoxicty against mouse J774.A1 cells assessed as cell viability at 25 uM incubated for 24 hrs by resazurin dye based assay (reference value: 100 %); conditions: read-out: Activity; in short: as §2
[8] = Cytotoxicty against mouse J774.A1 cells assessed as cell viability at 50 uM incubated for 24 hrs by resazurin dye based assay (reference value: 100 %); conditions: read-out: Activity; in short: as §2
[9] = Cytotoxicty against mouse J774.A1 cells assessed as cell viability at 100 uM incubated for 24 hrs by resazurin dye based assay (reference value: 100 %); conditions: read-out: Activity; in short: as §2
J774.A1 [10] = assay: Inhibition of LPS-induced NO production in mouse J774.A1 cells incubated for 24 hrs by Griess reagent based assay; assay type: functional, cell-based; conditions: dose microM 0.5-25, time 24.0 hrs
In short: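 Compounds made as 10 mM DMSO stocks and diluted in medium. J774A.1 cells pre-incubated with compounds at 25 μM for screening, or 0.5–25 μM for dose-response, with dexamethasone 1 μM or 0.2% DMSO as controls. Stimulated with LPS 37.5 ng/ml plus IFNγ 25 U/ml for 24 h at 37 °C, 5% CO2. Supernatant nitrite measured by Griess at 540 nm. Triplicate, mean ± SEM.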

J774.A1 [11] = assay: Inhibition of LPS-induced TNFalpha production in mouse J774.A1 cells incubated for 24 hrs by ELISA; assay type: functional, cell-based; conditions: dose microM 0.5-25, time 24.0 hrs
In short: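 J774A.1 cells seeded at 2×10^6 cells/well. Pretreated with vehicle, dexamethasone 1 μM, or compounds at 0.5–25 μM. Stimulated with LPS 100 ng/ml for 24 h. Supernatants stored at −20 °C, then TNFα measured by sandwich ELISA in pg/mL. Triplicate, mean ± SEM.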

Plasmodium berghei [12] = assay: Antimalarial activity against Plasmodium berghei NK65 infected in mouse assessed as parasite growth at 20 mg/kg, po administered for 3 days and measured on day 5 Giemsa staining based assay relative to control; assay type: functional; conditions: time 5 day; in short: as §1
Plasmodium berghei [13] = assay: Antimalarial activity against Plasmodium berghei NK65 infected in mouse assessed as parasite growth at 20 mg/kg, po administered for 3 days and measured on day 7 Giemsa staining based assay relative to control; assay type: functional; conditions: time 7 day; in short: as §1
Plasmodium berghei [14] = assay: Antimalarial activity against Plasmodium berghei NK65 infected in mouse assessed as increase in mouse survival at 20 mg/kg, po administered for 3 days and observed for 7 days; assay type: functional, organism-based; conditions: time 7.0 day

Compound | IC50 (Plasmodium falciparum) [µM] | CC50 at 24 h [1] [µM] | selectivity ratio [2] | viability at 24 h, 12.5 µM [6] [%] | viability at 24 h, 25 µM [7] [%] | viability at 24 h, 50 µM [8] [%] | viability at 24 h, 100 µM [9] [%] | also measured
COc1cc(NC(C)CCCNC(=O)C(F)(F)c2cc(Br)ccc2NC(C)=O)c2ncccc2c1 (stereo unspecified) | 3.5 | > 1820 | > 520 |  |  |  |  | 
CC(=O)Nc1ccc(Cl)cc1C(=O)C(=O)NCCCNc1ccnc2cc(Cl)ccc12 | 0.12 | 30.9 | 258 | 100 | 100 | 82.7 | 10.7 | Activity (Plasmodium berghei [3]): 0%; Activity (Plasmodium berghei [4]): 0%; Activity (Plasmodium berghei [5]): Active; inhibition (J774.A1 [10]): Dose-dependent effect; inhibition (J774.A1 [11]): Dose-dependent effect
COc1cc(NC(C)CCCNC(=O)C(=O)c2cc(C)ccc2NC(C)=O)c2ncccc2c1 (stereo unspecified) | 25.3 | > 2160 | > 80 |  |  |  |  | 
CCN(CC)CCCC(C)Nc1ccnc2cc(Cl)ccc12 (stereo unspecified) [CHLOROQUINE] |  | 457 |  |  |  |  |  | Activity (Plasmodium berghei [12]): 99%; Activity (Plasmodium berghei [13]): 99%; Activity (Plasmodium berghei [14]): Active
COc1cc(NC(C)CCCNC(=O)C(=O)c2cc(Br)ccc2NC(C)=O)c2ncccc2c1 (stereo unspecified) | 2.5 | 309 | > 100 | 100 | 100 | 75.5 | 75.8 | 
COc1cc(NC(C)CCCNC(=O)C(=O)c2cc(Cl)ccc2NC(C)=O)c2ncccc2c1 (stereo unspecified) | 7.7 | 164 | > 20 | 100 | 100 | 77.6 | 54.6 | 
CC(=O)Nc1ccc(Cl)cc1C(F)(F)C(=O)NCCCNc1ccnc2cc(Cl)ccc12 | 0.5 | 654 | > 1300 | 100 | 95.5 | 87.5 | 10.4 | inhibition (J774.A1 [10]): Dose-dependent effect; inhibition (J774.A1 [11]): Dose-dependent effect
COc1cc(NC(C)CCCNC(=O)C(F)(F)c2cc(C)ccc2NC(C)=O)c2ncccc2c1 (stereo unspecified) | 20.7 |  |  |  |  |  |  | 
CC(=O)Nc1ccccc1C(=O)C(=O)NCCCCNc1ccnc2cc(Cl)ccc12 | 0.18 | 124 | > 700 | 98.4 | 100 | 83.4 | 10.1 | Activity (Plasmodium berghei [3]): 0%; Activity (Plasmodium berghei [4]): 2%; inhibition (J774.A1 [11]): inactive
CC(=O)Nc1ccccc1C(=O)C(=O)NCCNc1ccnc2cc(Cl)ccc12 | 0.71 | 261 | > 300 |  |  |  |  | 
CC(=O)Nc1ccc(Cl)cc1C(=O)C(=O)NCCNc1ccnc2cc(Cl)ccc12 | 0.52 | 152 | 292 |  |  |  |  | 
CC(=O)Nc1ccccc1C(=O)C(=O)NCCCNc1ccnc2cc(Cl)ccc12 | 0.2 | 91.7 | > 400 | 100 | 100 | 89.1 | 67.6 | Activity (Plasmodium berghei [3]): 0%; Activity (Plasmodium berghei [4]): 15%; Activity (Plasmodium berghei [5]): Active
CC(=O)Nc1ccccc1C(F)(F)C(=O)NCCCCNc1ccnc2cc(Cl)ccc12 | 2.7 | 140 | > 50 | 100 | 100 | 83.7 | 10.4 | 
CC(=O)Nc1ccc(C)cc1C(=O)C(=O)NCCNc1ccnc2cc(Cl)ccc12 | 0.49 | > 84 | > 170 |  |  |  |  | 
COc1cc(NC(C)CCCNC(=O)C(=O)c2ccccc2NC(C)=O)c2ncccc2c1 (stereo unspecified) | 26.8 |  |  |  |  |  |  | 
CC(=O)Nc1ccc(C)cc1C(=O)C(=O)NCCCNc1ccnc2cc(Cl)ccc12 | 0.22 |  |  |  |  |  |  | 
COc1cc(NC(C)CCCNC(=O)C(F)(F)c2ccccc2NC(C)=O)c2ncccc2c1 (stereo unspecified) | 25.5 | 113 | 4 |  |  |  |  | 
CC(=O)Nc1ccccc1C(F)(F)C(=O)NCCCNc1ccnc2cc(Cl)ccc12 | 0.4 | 99 | > 250 | 100 | 100 | 91.5 | 33.3 | 
CC(=O)Nc1ccc(Br)cc1C(=O)C(=O)NCCCNc1ccnc2cc(Cl)ccc12 | 0.38 | 103 | 270 |  |  |  |  | 
CC(=O)Nc1ccc(Cl)cc1C(=O)C(=O)NCCCCNc1ccnc2cc(Cl)ccc12 | 3.18 | 91.1 | 29 |  |  |  |  | 
CC(=O)Nc1ccc(C)cc1C(=O)C(=O)NCCCCNc1ccnc2cc(Cl)ccc12 | 0.84 |  |  |  |  |  |  | 
